Experimental data from different studies.
Each line is one published result; the experiments were not run side by side.
Target: Inhibitor of nuclear factor kappa-B kinase subunit beta (IKBKB, Homo sapiens, UniProt O14920)

The inhibition of `CN(C)C1CCN(CC#Cc2nn(C3CCCC3)c3nc(NCc4ccccc4)ncc23)C1` (centres unmarked) is reported as 2% (enzyme activity; inhibitor; FRET; 10 µM).
The remaining signal of `O=C1NC(=O)c2cc(Nc3ccc(F)cc3)c(Nc3ccc(F)cc3)cc21` is reported as 95.6% (cell-free assay; 0.5 µM).
The ΔTm of `Cn1c2c(Cl)c(Cl)ccc2c2cc(N)[nH]c(=O)c21` is reported as -0.6 °C (thermal stability; DSF; 10 µM).
For `CCS(=O)(=O)c1cc2cc(C[C@](O)(CC(C)(C)c3ccc(F)cc3C(N)=O)C(F)(F)F)[nH]c2cn1`, the remaining binding was 91% (cell-free assay; competition with immobilised ligand; 1 µM).
`CC/C(=N\NC(=O)NCc1cccc(O)c1)c1ccc(O)c(C)c1O` has an inhibition of -0.9% (enzyme activity; inhibitor; 0.1 µM).
The inhibition of `CCN(CC)CCNC(=O)c1c(C)[nH]c(/C=C2\C(=O)Nc3ccc(F)cc32)c1C` is reported as -1% (enzyme activity; inhibitor; 0.3 µM).
The remaining activity of `Cc1cnc(NC2CCOCC2)nc1-n1cnc(C(=O)NC(CN)c2cc(F)cc(Cl)c2)c1` (centres unmarked) is reported as 100% (enzyme activity; inhibitor; radiometric; 1 µM).
The remaining activity of `CCN(CC)c1ccc(C2=NNC(=O)CC2C)cc1[N+](=O)[O-]` (centres unmarked) is reported as 97% (enzyme activity; inhibitor; 10 µM).
For `Cn1c(=O)n(-c2ccc(C(C)(C)C#N)cc2)c2c3cc(-c4cnc5ccccc5c4)ccc3ncc21`, the remaining activity was 92% (enzyme activity; inhibitor; 10 µM).
`NS(=O)(=O)c1cc(NC(=O)C2(c3ccccc3Cl)CC2)ccc1Oc1cccc(Cl)c1` has a remaining binding of 70% (cell-free assay; competition with immobilised ligand; 1 µM).
`COc1cc(Nc2cnc(C#N)c(O[C@H](C)CN(C)C)n2)ncc1-c1cnn(C)c1` gave a remaining activity of 96% (enzyme activity; inhibitor; radiometric; 1 µM).
With `Cc1ccc(Nc2nccc(N(C)c3ccc4c(C)n(C)nc4c3)n2)cc1S(N)(=O)=O` the inhibition was 3% (enzyme activity; inhibitor; 0.3 µM).
For `C=CC(=O)Nc1cc(Nc2nccc(Nc3cc(Cl)c(F)cc3C(C)(C)O)n2)c(OC)cc1N1CC[C@@H](N(C)C)C1`, the inhibition was -5% (enzyme activity; inhibitor; 1 µM).
`Oc1cccc(-c2nc(N3CCOCC3)c3oc4ncccc4c3n2)c1` gave a remaining activity of 74% (enzyme activity; inhibitor; 10 µM).
With `CC(C)(C)c1nc(-c2cccc(NS(=O)(=O)c3c(F)cccc3F)c2F)c(-c2ccnc(N)n2)s1` the remaining activity was 94% (enzyme activity; inhibitor; radiometric; 1 µM).
With `Nc1nc(NC2CCCCC2)sc1C(=O)c1ccccc1` the remaining activity was 70% (enzyme activity; inhibitor; 10 µM).
The remaining activity of `COc1cc(Cl)c(C(=O)N[C@@H](CN[C@H]2CC[C@@H](N)CC2)Cc2ccc(C#N)cc2)cc1-c1ccc(CN[C@H](C)c2ccc(C)cc2)o1` is reported as 88% (enzyme activity; inhibitor; 1 µM).
With `O=C(O)[C@H]1[C@H](Cn2nnc3ccccc3c2=O)CC[C@@H]1C(=O)c1ccc(OCCC2CCOCC2)cc1` the remaining binding was 100% (cell-free assay; competition with immobilised ligand; 1 µM).
`O=C1c2ccccc2-c2n[nH]c3cccc1c23` gave an activity vs control of 75.8% (enzyme activity; inhibitor; 0.5 µM).
The activity vs control of `COc1cc(/C=C/C(=O)CC(=O)/C=C/c2ccc(O)c(OC)c2)ccc1O` is reported as 69% (enzyme activity; inhibitor; 1 µM).
With `O=C1Nc2ccc(Cl)cc2C1=Cc1cc(Cl)c(O)c(Cl)c1` the remaining signal was 93.6% (cell-free assay; 0.5 µM).
With `CCCS(=O)(=O)Nc1ccc(F)c(C(=O)c2c[nH]c3ncc(-c4ccc(Cl)cc4)cc23)c1F` the inhibition was under 10% (enzyme activity; inhibitor; 1 µM).
`CS(=O)(=O)Nc1cccc(-c2csc(NC(=O)CSc3nc4nccnc4c(=O)n3CCc3ccccc3)n2)c1` gave an inhibition of 4% (enzyme activity; inhibitor; 10 µM).
`CN(c1ccnc(CNc2nc(Nc3ccc4c(c3)CC(=O)N4)ncc2C(F)(F)F)n1)S(C)(=O)=O` has a remaining binding of 78% (cell-free assay; competition with immobilised ligand; 1 µM).
For `Clc1ccc(Nc2nnc(Cc3ccncc3)c3ccccc23)cc1`, the remaining signal was 85.6% (cell-free assay; 0.5 µM).
For `CCCCN(CCCC)C(=O)CN1C[C@@H](c2cc(OC)c3c(c2)OCO3)[C@H](C(=O)O)[C@H]1CC(C)(C)CCC`, the remaining binding was 100% (cell-free assay; competition with immobilised ligand; 1 µM).
`O=C(Nc1cnn(-c2csc(C(=O)NC3COC3)c2)c1)Nc1ccccc1Cl` gave a remaining activity of 95.6% (enzyme activity; inhibitor; 5 µM).
`COc1cc2ncnc(Nc3ccc(Oc4ccccc4)cc3C)c2cc1OC` gave an inhibition of 1% (enzyme activity; inhibitor; 1 µM).
`CC1=C(C#N)[C@@H](c2ccc3[nH]nc(C)c3c2)C(C#N)=C(c2ccc(Cl)cc2)N1` has a remaining binding of 100% (cell-free assay; competition with immobilised ligand; 1 µM).
`Cn1c2c(c3ccc(Cl)c(Cl)c31)C(C#N)C1(CCOCC1)NC2=O` (centres unmarked) has a ΔTm of -0.4 °C (thermal stability; DSF; 10 µM).
The remaining activity of `CCN(CC)CCNC(=O)c1c(C)[nH]c(/C=C2\C(=O)Nc3ccc(Cl)cc32)c1C` is reported as 101% (enzyme activity; inhibitor; 0.5 µM).
With `CC(C)(O)[C@H]1CC[C@H](Nc2ccc3ncc(-c4cccc(C(F)(F)F)c4)n3n2)CC1` the remaining activity was 95.4% (enzyme activity; inhibitor; 1 µM).
For `N#CC1c2c([nH]c3c(Cl)c(Cl)ccc23)C(=O)NC12CCCCC2` (racemic), the ΔTm was 0.6 °C (thermal stability; DSF; 10 µM).
With `O=C(Nc1cccnn1)N1CCC(=Cc2cccc(Oc3ccc(C(F)(F)F)cn3)c2)CC1` the remaining binding was 83% (cell-free assay; competition with immobilised ligand; 1 µM).
For `CCN1CCC2(CC1)NC(=O)c1c(c3ccc(Cl)c(Cl)c3n1C)C2C#N` (racemic), the ΔTm was 0 °C (thermal stability; DSF; 10 µM).
`CNC(=O)c1cc(Oc2ccc(NC(=O)Nc3ccc(Cl)c(C(F)(F)F)c3)cc2)ccn1` has an inhibition of -5% (enzyme activity; inhibitor; 0.3 µM).
The activity vs control of `FC(F)(F)Oc1cccc(-c2cnc3ccc(-c4ccncc4)nn23)c1` is reported as 84% (enzyme activity; inhibitor; radiometric; 5 µM).
`O=C(Nc1cccnn1)N1CC(C/C=C/c2cncc(Oc3ccc(C(F)(F)F)cn3)n2)C1` has a remaining binding of 94% (cell-free assay; competition with immobilised ligand; 1 µM).
For `Cn1c2c(c3ccc(Cl)c(Cl)c31)C(C#N)C1(CCCC1)NC2=O` (centres unmarked), the ΔTm was -0.7 °C (thermal stability; DSF; 10 µM).
The inhibition of `COc1cccc2c(NCc3ccccc3)nc(-n3c(N)nc4ccccc43)nc12` is reported as -13.4% (target engagement in cells; inhibitor; chemoproteomics; 20 mM).
With `Cc1ccc(C(=O)NCc2ccsc2)cc1C#Cc1cn(C(C)C)c2ncnc(N)c12` the activity vs control was 108% (enzyme activity; inhibitor; 1 µM).
